Assay [1] has as its system Mus musculus. Briefly: Allergy preventing effect in hen egg […]-sensitized ddY mouse assessed as inhibition blood flow decrease in tail artery at 20 mg/kg, po relative to control. Set-up: dose 20 mg/kg. The assay is classed as functional, organism-based. The procedure, abridged:
(§1)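 Male ddY mice, 5 weeks old, sensitized s.c. with 50 µg HEL in complete Freund's adjuvant on day 0. Compound given orally at 20 mg/kg on days 0, 3, 6 and 9, 1 h before measurement. After 10 min prewarming at 37 °C, tail subcutaneous blood flow was read by non-contact laser Doppler for 10 min daily over 9 days without anesthesia. Values are % of each mouse's normal flow, mean ± SE, n = 5, compared with HEL-sensitized controls.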

Another assay has as its system Platelet. Description: Inhibition of platelet aggregation in hen egg […]-sensitized ddY mouse blood after 9 days. The assay is classed as functional, tissue-based. Put shortly: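 Mice were HEL-sensitized and dosed orally at 20 mg/kg as in the blood-flow assay. On day 9, whole blood was drawn under diethyl ether anesthesia, anticoagulated with 3.8% sodium citrate and held 30 min at room temperature. Aggregation was induced with 8 µM ADP and measured by screen filtration pressure on a whole-blood aggregometer. Read-out is cohesion rate, mean ± SE, n = 5.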

Assay [2] concerns Mus musculus. Description: Allergy preventing effect in hen egg […]-sensitized ddY mouse assessed as inhibition of blood flow decrease in tail artery at 20 mg/kg, po after 6 days relative to control. In kind it is functional, organism-based. Set-up: dose 20 mg/kg. Put shortly: as §1
In assay [3] the test system is Mus musculus. Briefly: Allergy preventing effect in hen egg […]-sensitized ddY mouse assessed as inhibition of blood flow decrease in tail artery at 20 mg/kg, po after 7 days relative to control. The assay is classed as functional, organism-based. Set-up: dose 20 mg/kg. Put shortly: as §1
Assay [4] has as its system Mus musculus. Briefly: Allergy preventing effect in hen egg […]-sensitized ddY mouse assessed as inhibition of blood flow decrease in tail artery at 20 mg/kg, po after 5 days relative to control. In kind it is functional, organism-based. Set-up: dose 20 mg/kg. The procedure, abridged:
as §1

Calls of active or inactive are those of the source. No cut-off for these calls is given here.

Turning to `O=C(OCc1ccc(O)c(O[C@@H]2O[C@H](CO)[C@@H](O)[C@H](O)[C@H]2O)c1)c1ccccc1`, the outcome in the assay with Mus musculus [1] and in the assay on Platelet was Active.
Consider `CC(=O)OC[C@H]1O[C@@H](Oc2cc(COC(=O)c3ccccc3)ccc2O)[C@H](O)[C@@H](O)[C@@H]1O`, for which the result with Mus musculus [1] and with Platelet was Active.
Turning to `COc1cc(O)c(C(=O)/C=C/c2ccc(O)cc2)c(O[C@@H]2O[C@H](CO)[C@@H](O)[C@H](O)[C@H]2O)c1`, the result in the assay with Mus musculus [2], in the assay on Mus musculus [3] and in the assay with Platelet was Active.
For `COc1cc(O[C@@H]2O[C@H](CO)[C@@H](O)[C@H](O)[C@H]2O)c2c(c1)O[C@H](c1ccc(O)cc1)CC2=O`, the outcome in the assay with Mus musculus [2] and with Mus musculus [3] was Active. Moreover, the result with Platelet was inactive.
Turning to `OCc1ccccc1O[C@@H]1O[C@H](CO)[C@@H](O)[C@H](O)[C@H]1O`, in the assay with Mus musculus [4], the outcome was Active.
